ChEMBL document CHEMBL1138239, “Probing molecular interactions within class II MHC Aq/glycopeptide/T-cell receptor complexes associated with collagen-induced arthritis” (2007)
*1 amine or outer side, *2 acyl side, *3 side chain or, on linkers, in order; H or OH if unused. Where a SMILES comes first, the peptide text is derived from it. [ ]: non-standard residue; d: D form. X4 = NC[C@@H](CC[C@H](N[*:1])C(=O)[*:2])O[C@@H]1O[C@H](CO)[C@H](O)[C@H](O)[C@H]1O; X2 = C[C@H](N[*:1])C(=O)CCC(=O)[*:2]; X5 = C[C@@H](/C=C/CC(=O)[*:2])N[*:1]

Legend:
Format in all cases: functional, Mus musculus
[1] = Induction of immune response of T-cell HD13.9 hybridoma in presence of antigen-presenting spleen cells expressing Aq assessed as drug concentration required to induce IL2 secretion after 24 hrs by ELISA
Procedure, shortened: (§1)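 5 × 10⁴ hybridoma cells co-cultured with 5 × 10⁵ syngeneic spleen cells and glycopeptide at 0, 0.00128, 0.0064, 0.032, 0.16, 0.8, 4, 20 µM for 24 h. Supernatant frozen, then IL-2 measured by sandwich ELISA (rat anti-mouse IL-2 capture and biotin detection, DELFIA read-out) against a recombinant mouse IL-2 standard. Score is the lowest concentration giving IL-2 at 6% of the maximal response to the native CII259-273 glycopeptide reference.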

[2] = Induction of immune response of T-cell HD13.10 hybridoma in presence of antigen-presenting spleen cells expressing Aq assessed as drug concentration required to induce IL2 secretion after 24 hrs by ELISA; procedure, shortened: as §1
[3] = Induction of immune response of T-cell HNC.1 hybridoma in presence of antigen-presenting spleen cells expressing Aq assessed as drug concentration required to induce IL2 secretion after 24 hrs by ELISA; procedure, shortened: as §1
[4] = Induction of immune response of T-cell HCQ.2 hybridoma in presence of antigen-presenting spleen cells expressing Aq assessed as drug concentration required to induce IL2 secretion after 24 hrs by ELISA; procedure, shortened: as §1
[5] = Induction of immune response of T-cell HCQ.3 hybridoma in presence of antigen-presenting spleen cells expressing Aq assessed as drug concentration required to induce IL2 secretion after 24 hrs by ELISA; procedure, shortened: as §1
[6] = Induction of immune response of T-cell HCQ.6 hybridoma in presence of antigen-presenting spleen cells expressing Aq assessed as drug concentration required to induce IL2 secretion after 24 hrs by ELISA; procedure, shortened: as §1
[7] = Induction of immune response of T-cell HMIR.2 hybridoma in presence of antigen-presenting spleen cells expressing Aq assessed as drug concentration required to induce IL2 secretion after 24 hrs by ELISA; procedure, shortened: as §1
[8] = Induction of immune response of T-cell 22a1-7E hybridoma in presence of antigen-presenting spleen cells expressing Aq assessed as drug concentration required to induce IL2 secretion after 24 hrs by ELISA; procedure, shortened: as §1

| SMILES | Activity [1] [µM] | Activity [2] [µM] | Activity [3] [µM] | Activity [4] [µM] | Activity [5] [µM] | Activity [6] [µM] | Activity [7] [µM] | Activity [8] [µM] |
| --- | --- | --- | --- | --- | --- | --- | --- | --- |
| CC[C@H](C)[C@H](NC(=O)CN)C(=O)N[C@@H](C)C(=O)CCC(=O)N[C@@H](Cc1ccccc1)C(=O)N[C@@H](CC[C@H](CN)O[C@@H]1O[C@H](CO)[C@H](O)[C@H](O)[C@H]1O)C(=O)NCC(=O)N[C@@H](CCC(=O)O)C(=O)N[C@@H](CCC(N)=O)C(=O)NCC(=O)N1CCC[C@H]1C(=O)N[C@@H](CCCCN)C(=O)NCC(=O)N[C@@H](CCC(=O)O)C(=O)N[C@H](C(=O)O)[C@@H](C)O (H-GI[X2]F[X4]GEQGPKGET-OH) | 0.8 | 0.8 | 4 | 0.8 | 0.8 | 0.8 | 4 | 4 |
| CC[C@H](C)[C@H](NC(=O)CN)C(=O)N[C@@H](C)/C=C/CC(=O)N[C@@H](Cc1ccccc1)C(=O)N[C@@H](CC[C@H](CN)O[C@@H]1O[C@H](CO)[C@H](O)[C@H](O)[C@H]1O)C(=O)NCC(=O)N[C@@H](CCC(=O)O)C(=O)N[C@@H](CCC(N)=O)C(=O)NCC(=O)N1CCC[C@H]1C(=O)N[C@@H](CCCCN)C(=O)NCC(=O)N[C@@H](CCC(=O)O)C(=O)N[C@H](C(=O)O)[C@@H](C)O (H-GI[X5]F[X4]GEQGPKGET-OH) |  |  |  | 20 | 20 | 20 |  |  |
